Source: ChEMBL document CHEMBL3864121, “Development of ebsulfur analogues as potent antibacterials against methicillin-resistant Staphylococcus aureus” (Bioorg Med Chem, 2016)
≈ marks a conversion by molar mass, not a printed value. Calls of active or inactive are those of the source. No cut-off for these calls is given here.

What was measured:
Staphylococcus aureus [1] = assay: Antibacterial activity against methicillin-resistant Staphylococcus aureus NRS51 measured after overnight incubation by broth double-dilution method; assay type: functional
Method in brief: (§1)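 MIC by broth double-dilution in liquid Mueller-Hinton medium. Values are reported in µg/mL.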

Staphylococcus aureus [2] = assay: Antibacterial activity against methicillin-resistant Staphylococcus aureus S17 measured after overnight incubation by broth double-dilution method; assay type: functional; method in brief: as §1
Staphylococcus aureus [3] = assay: Antibacterial activity against methicillin-resistant Staphylococcus aureus S14 measured after overnight incubation by broth double-dilution method; assay type: functional; method in brief: as §1
Staphylococcus aureus [4] = assay: Antibacterial activity against methicillin-resistant Staphylococcus aureus 2 measured after overnight incubation by broth double-dilution method; assay type: functional; method in brief: as §1
Staphylococcus aureus [5] = assay: Antibacterial activity against methicillin-resistant Staphylococcus aureus C19 measured after overnight incubation by broth double-dilution method; assay type: functional; method in brief: as §1
Staphylococcus aureus [6] = assay: Antibacterial activity against methicillin-resistant Staphylococcus aureus USA300 measured after overnight incubation by broth double-dilution method; assay type: functional; method in brief: as §1
Staphylococcus aureus [7] = assay: Antibacterial activity against methicillin-sensitive Staphylococcus aureus ATCC 25923 measured after overnight incubation by broth double-dilution method; assay type: functional; method in brief: as §1
Staphylococcus aureus [8] = assay: Antibacterial activity against methicillin-resistant Staphylococcus aureus G14 measured after overnight incubation by broth double-dilution method; assay type: functional; method in brief: as §1
[9] = test system: Mycolicibacterium smegmatis; assay: Antibacterial activity against Mycobacterium smegmatis MC2-155 measured after overnight incubation by broth double-dilution method; assay type: functional; conditions: str. MC2 155; method in brief: as §1
Enterococcus faecalis [10] = assay: Antibacterial activity against Enterococcus faecalis ATCC 49533 measured after overnight incubation by broth double-dilution method; assay type: functional
Method in brief: (§2)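 MIC by broth double-dilution in Mueller-Hinton medium. Re-testing at the time-kill inoculum used 1×10^6 CFU/mL.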

Enterococcus faecium = assay: Antibacterial activity against Enterococcus faecium BM4105-RF measured after overnight incubation by broth double-dilution method; assay type: functional; method in brief: as §1
Staphylococcus aureus [11] = assay: Antibacterial activity against methicillin-resistant Staphylococcus aureus USA200 measured after overnight incubation by broth double-dilution method; assay type: functional; method in brief: as §1
Staphylococcus aureus [12] = assay: Antibacterial activity against methicillin-resistant Staphylococcus aureus ATCC 33591 measured after overnight incubation by broth double-dilution method; assay type: functional; method in brief: as §1
Staphylococcus aureus [13] = assay: Antibacterial activity against methicillin-sensitive Staphylococcus aureus ATCC 29213 measured after overnight incubation by broth double-dilution method; assay type: functional; method in brief: as §1
Staphylococcus aureus [14] = assay: Antibacterial activity against methicillin-resistant Staphylococcus aureus C14 measured after overnight incubation by broth double-dilution method; assay type: functional; method in brief: as §1
Staphylococcus aureus [15] = assay: Antibacterial activity against methicillin-resistant Staphylococcus aureus G6 measured after overnight incubation by broth double-dilution method; assay type: functional; method in brief: as §1
Listeria monocytogenes = assay: Antibacterial activity against Listeria monocytogenes ATCC 19115 measured after overnight incubation by broth double-dilution method; assay type: functional; method in brief: as §2
Staphylococcus aureus [16] = assay: Antibacterial activity against methicillin-resistant Staphylococcus aureus C16 measured after overnight incubation by broth double-dilution method; assay type: functional; method in brief: as §1
Staphylococcus aureus [17] = assay: Antibacterial activity against methicillin-resistant Staphylococcus aureus G1 measured after overnight incubation by broth double-dilution method; assay type: functional; method in brief: as §1
Staphylococcus aureus [18] = assay: Antibacterial activity against methicillin-resistant Staphylococcus aureus S22 measured after overnight incubation by broth double-dilution method; assay type: functional; method in brief: as §1
Staphylococcus aureus [19] = assay: Antibacterial activity against methicillin-resistant Staphylococcus aureus NRS77 measured after overnight incubation by broth double-dilution method; assay type: functional; method in brief: as §1
Staphylococcus aureus [20] = assay: Antibacterial activity against methicillin-resistant Staphylococcus aureus C1 measured after overnight incubation by broth double-dilution method; assay type: functional; method in brief: as §1
Enterococcus = assay: Antibacterial activity against Vancomycin-resistant Enterococcus measured after overnight incubation by broth double-dilution method; assay type: functional; method in brief: as §1
Staphylococcus aureus [21] = assay: Antibacterial activity against methicillin-resistant Staphylococcus aureus USA100 measured after overnight incubation by broth double-dilution method; assay type: functional; method in brief: as §1
[22] = Cytotoxicity against HEK293 cells assessed as cell death at […] measured after 24 hrs by resazurin dye-based fluorescence analysis relative to untreated control; assay type: toxicity; conditions: human, hek293, 24 h
Staphylococcus aureus [23] = assay: Antibacterial activity against methicillin-resistant Staphylococcus aureus USA600 measured after overnight incubation by broth double-dilution method; assay type: functional; method in brief: as §1
Staphylococcus aureus [24] = assay: Antibacterial activity against methicillin-resistant Staphylococcus aureus NRS4 measured after overnight incubation by broth double-dilution method; assay type: functional; method in brief: as §1
Staphylococcus aureus [25] = assay: Antibacterial activity against methicillin-resistant Staphylococcus aureus C2 measured after overnight incubation by broth double-dilution method; assay type: functional; method in brief: as §1
Enterococcus faecalis [26] = assay: Antibacterial activity against Enterococcus faecalis ATCC 29212 measured after overnight incubation by broth double-dilution method; assay type: functional; method in brief: as §2
Staphylococcus aureus [27] = assay: Antibacterial activity against methicillin-resistant Staphylococcus aureus S24 measured after overnight incubation by broth double-dilution method; assay type: functional; method in brief: as §1
Staphylococcus aureus [28] = assay: Antibacterial activity against methicillin-resistant Staphylococcus aureus G12 measured after overnight incubation by broth double-dilution method; assay type: functional; method in brief: as §1
Staphylococcus aureus [29] = assay: Antibacterial activity against methicillin-resistant Staphylococcus aureus C7 measured after overnight incubation by broth double-dilution method; assay type: functional; method in brief: as §1
Staphylococcus aureus [30] = assay: Antibacterial activity against methicillin-resistant Staphylococcus aureus BRS3 measured after overnight incubation by broth double-dilution method; assay type: functional; method in brief: as §1
Staphylococcus aureus [31] = assay: Antibacterial activity against methicillin-resistant Staphylococcus aureus 1 measured after overnight incubation by broth double-dilution method; assay type: functional; method in brief: as §1
Staphylococcus aureus [32] = assay: Antibacterial activity against methicillin-sensitive Staphylococcus aureus ATCC 6538 measured after overnight incubation by broth double-dilution method; assay type: functional; method in brief: as §1
[33] = test system: Staphylococcus epidermidis; assay: Antibacterial activity against Staphylococcus epidermidis ATCC 35984 measured after overnight incubation by broth double-dilution method; assay type: functional; conditions: RP62A; method in brief: as §2
Staphylococcus aureus [34] = assay: Antibacterial activity against methicillin-resistant Staphylococcus aureus S22 using 1 10^6CFU/ml measured after overnight incubation by broth double-dilution method; assay type: functional

Row | SMILES | MIC (Staphylococcus aureus [1]) [µg/mL] | MIC (Staphylococcus aureus [2]) [µg/mL] | MIC (Staphylococcus aureus [3]) [µg/mL] | MIC (Staphylococcus aureus [4]) [µg/mL] | MIC (Staphylococcus aureus [5]) [µg/mL] | MIC (Staphylococcus aureus [6]) [µg/mL] | MIC (Staphylococcus aureus [7]) [µg/mL] | MIC (Staphylococcus aureus [8]) [µg/mL] | MIC [9] [µg/mL] | MIC (Enterococcus faecalis [10]) [µg/mL] | MIC (Enterococcus faecium) [µg/mL] | MIC (Staphylococcus aureus [11]) [µg/mL] | MIC (Staphylococcus aureus [12]) [µg/mL] | MIC (Staphylococcus aureus [13]) [µg/mL] | MIC (Staphylococcus aureus [14]) [µg/mL] | MIC (Staphylococcus aureus [15]) [µg/mL] | MIC (Listeria monocytogenes) [µg/mL] | MIC (Staphylococcus aureus [16]) [µg/mL] | MIC (Staphylococcus aureus [17]) [µg/mL] | MIC (Staphylococcus aureus [18]) [µg/mL] | further results
1 | O=c1c2ccccc2sn1CCc1ccccc1 | 2 (≈ 7.83 µM) | 1 (≈ 3.92 µM) | 0.5 (≈ 1.96 µM) | 1 (≈ 3.92 µM) | 1 (≈ 3.92 µM) | 2 (≈ 7.83 µM) | 1 (≈ 3.92 µM) | 1 (≈ 3.92 µM) | 2 (≈ 7.83 µM) | > 125 | > 125 | 2 (≈ 7.83 µM) | 1 (≈ 3.92 µM) | 2 (≈ 7.83 µM) | 2 (≈ 7.83 µM) | 1 (≈ 3.92 µM) | 3.9 (≈ 15.3 µM) | 3.9 (≈ 15.3 µM) | 0.5 (≈ 1.96 µM) | 3.9 (≈ 15.3 µM) | MIC (Staphylococcus aureus [19]): 2 µg/mL (≈ 7.83 µM); MIC (Staphylococcus aureus [20]): 2 µg/mL (≈ 7.83 µM); MIC (Enterococcus): 1 µg/mL (≈ 3.92 µM); MIC (Staphylococcus aureus [21]): 3.9 µg/mL (≈ 15.3 µM); Activity [22]: > 20%; MIC (Staphylococcus aureus [23]): 3.9 µg/mL (≈ 15.3 µM); MIC (Staphylococcus aureus [24]): 2 µg/mL (≈ 7.83 µM); MIC (Staphylococcus aureus [25]): 2 µg/mL (≈ 7.83 µM); MIC (Enterococcus faecalis [26]): > 125 µg/mL; MIC (Staphylococcus aureus [27]): 2 µg/mL (≈ 7.83 µM); MIC (Staphylococcus aureus [28]): 1 µg/mL (≈ 3.92 µM); MIC (Staphylococcus aureus [29]): 2 µg/mL (≈ 7.83 µM); MIC (Staphylococcus aureus [30]): 2 µg/mL (≈ 7.83 µM); MIC (Staphylococcus aureus [31]): 1 µg/mL (≈ 3.92 µM); MIC (Staphylococcus aureus [32]): 3.9 µg/mL (≈ 15.3 µM); MIC [33]: 2 µg/mL (≈ 7.83 µM)
2 | O=c1c2ccccc2sn1-c1cccc(Br)c1 | 3.9 (≈ 12.7 µM) | 3.9 (≈ 12.7 µM) | 0.5 (≈ 1.63 µM) | 3.9 (≈ 12.7 µM) | 3.9 (≈ 12.7 µM) | 3.9 (≈ 12.7 µM) | 7.8 (≈ 25.5 µM) | 7.8 (≈ 25.5 µM) | 3.9 (≈ 12.7 µM) | > 125 | 15.6 (≈ 50.9 µM) | 7.8 (≈ 25.5 µM) | 2 (≈ 6.53 µM) | 3.9 (≈ 12.7 µM) | 7.8 (≈ 25.5 µM) | 3.9 (≈ 12.7 µM) | 3.9 (≈ 12.7 µM) | 3.9 (≈ 12.7 µM) | 3.9 (≈ 12.7 µM) | > 125 | MIC (Staphylococcus aureus [19]): 3.9 µg/mL (≈ 12.7 µM); MIC (Staphylococcus aureus [20]): 3.9 µg/mL (≈ 12.7 µM); MIC (Enterococcus): 7.8 µg/mL (≈ 25.5 µM); MIC (Staphylococcus aureus [21]): 3.9 µg/mL (≈ 12.7 µM); MIC (Staphylococcus aureus [23]): 7.8 µg/mL (≈ 25.5 µM); Activity (Staphylococcus aureus [34]): Active; MIC (Staphylococcus aureus [24]): 7.8 µg/mL (≈ 25.5 µM); MIC (Staphylococcus aureus [25]): 3.9 µg/mL (≈ 12.7 µM); MIC (Enterococcus faecalis [26]): 15.6 µg/mL (≈ 50.9 µM); MIC (Staphylococcus aureus [27]): 3.9 µg/mL (≈ 12.7 µM); MIC (Staphylococcus aureus [28]): 7.8 µg/mL (≈ 25.5 µM); MIC (Staphylococcus aureus [29]): 3.9 µg/mL (≈ 12.7 µM); MIC (Staphylococcus aureus [30]): 7.8 µg/mL (≈ 25.5 µM); MIC (Staphylococcus aureus [31]): 7.8 µg/mL (≈ 25.5 µM); MIC (Staphylococcus aureus [32]): 7.8 µg/mL (≈ 25.5 µM); MIC [33]: 3.9 µg/mL (≈ 12.7 µM)
